Source: ChEMBL document CHEMBL1146239, “Kadsuphilols A-H, oxygenated lignans from Kadsura philippinensis” (J Nat Prod, 2007)

Columns and labels:
Format in all cases: functional
[1] = DPPH radical scavenging activity at 25 uM
In short: (§1)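 Compound dilutions prepared in 100% DMSO, mixed with 100 µM DPPH in ethanol at 37 °C, shaken vigorously and left to stand 30 min. Absorbance read at 517 nm by UV-vis spectrophotometry. Scavenging reported as percent at 100, 50, 25, 12.5 and 6.25 µM. Vitamins C and E served as standards.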

[2] = DPPH radical scavenging activity at 50 uM; in short: as §1
[3] = DPPH radical scavenging activity at 12.5 uM; in short: as §1
[4] = DPPH radical scavenging activity at 100 uM; in short: as §1
[5] = DPPH radical scavenging activity at 6.25 uM; in short: as §1

Molecule	Activity [1]	Activity [2]	Activity [3]	Activity [4]	Activity [5]	inhibition [4]
COc1cc2c(c(O)c1OC)-c1c(cc3c(c1OC)OCO3)[C@H](O)[C@H](C)[C@H](C)C2	-10.7%	-1.6%	-18.5%	-4.2%	-38.9%	–
COc1cc2c(c(OC)c1O)-c1c(cc(OC)c(OC)c1O)C[C@@H](C)[C@@H](C)[C@H]2OC(=O)/C=C/c1ccccc1	32.2%	34.4%	28.1%	38.1%	10%	–
C/C=C(\C)C(=O)O[C@H]1[C@@](C)(O)[C@@H](C)[C@H]2O[C@@]13CC(=O)C(OC)=C(OC)C31COc3c4c(cc2c31)OCO4 (stereo not given in full)	-3.2%	-3.7%	-4.7%	-2.8%	-5.3%	–
VITAMIN E	12.6%	12.9%	4.9%	17.6%	1.3%	–
C/C=C(\C)C(=O)O[C@H]1c2cc3c(c(OC)c2-c2c(cc(OC)c(OC)c2O)[C@H](OC(=O)/C(C)=C/C)[C@@]2(CO2)[C@H]1C)OCO3	48.1%	51.4%	46.2%	–	47.4%	54.7%
C/C=C(\C)C(=O)O[C@H]1[C@@](C)(O)[C@@H](C)[C@H]2O[C@@]13CC(OC)=C(OC)C(=O)C31COc3c4c(cc2c31)OCO4 (stereo not given in full)	6.1%	6.6%	3.9%	8.4%	3.9%	–
O=C1O[C@H]([C@@H](O)CO)C(O)=C1O	24.9%	36.7%	20.7%	39%	19.2%	–
C/C=C(\C)C(=O)O[C@@H]1C2=CC(OC)=C(OC)C(=O)C23COc2c4c(cc(c23)[C@@H](OC(=O)c2ccccc2)[C@H](C)[C@]1(C)O)OCO4 (stereo not given in full)	11.4%	12.8%	10.3%	12.9%	8.6%	–
COc1cc2c(c(O)c1OC)-c1c(cc3c(c1OC)OCO3)[C@H](OC(=O)c1ccccc1)[C@H](C)[C@H](C)[C@H]2OC(C)=O	-32.2%	-30.8%	-33.8%	-23.1%	-35.6%	–
C/C=C(\C)C(=O)O[C@@H]1c2cc3c(c4c2C2(CO4)C(=O)C(OC)=C(OC)C=C2[C@@H](OC(=O)c2ccccc2)[C@@](C)(O)[C@H]1C)OCO3 (stereo not given in full)	32%	33.9%	13.8%	35.6%	20.2%	–
